Measured values as given in paper PMC8418994 (Structure (London, England : 1993), 2021).

What was measured:
[1] = test system: [Y473E]-PPARγ LBD; assay: TR-FRET coregulator interaction assay; assay type: biochemical, human
[2] = test system: [Y473E]-PPARγ LBD; assay: Isothermal titration calorimetry; assay type: binding, human; conditions: ITC at 25°C; Figure S7; in words
Procedure, shortened: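 Human PPARγ LBD Y473E mutant (residues 203–477), expressed His-tagged in E. coli BL21(DE3), purified by Ni-NTA and gel filtration. Protein at 30 μM in the cell; test compound at 300 μM in the syringe. Both in 20 mM potassium phosphate pH 7.4, 50 mM KCl, 5 mM TCEP, 0.5 mM EDTA, 0.17% DMSO. A 0.4 μL pre-injection, then nineteen 2 μL injections at 25°C, stirring 1200 rpm.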

[3] = molecular target: T1, PPARγ LBD (Homo sapiens, UniProt P37231); assay: TR-FRET fluorescent tracer ligand displacement assay; assay type: binding
T1 sequence (P37231 203-477 isoform P37231-2): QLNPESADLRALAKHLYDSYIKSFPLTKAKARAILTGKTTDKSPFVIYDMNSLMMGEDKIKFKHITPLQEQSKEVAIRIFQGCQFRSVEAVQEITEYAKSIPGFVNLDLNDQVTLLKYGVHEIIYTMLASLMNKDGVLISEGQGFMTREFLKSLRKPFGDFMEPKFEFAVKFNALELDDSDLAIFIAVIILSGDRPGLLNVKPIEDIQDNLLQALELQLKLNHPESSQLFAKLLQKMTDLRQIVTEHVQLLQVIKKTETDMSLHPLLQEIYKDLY

CN(CCOc1ccc(C[C@H](Nc2ccccc2C(=O)c2ccccc2)C(=O)O)cc1)c1ccccn1 [GW1929]
concentration-dependent effect on interaction of the TRAP220/MED1 coactivator peptide [1]: essentially no concentration-dependent effect | binding affinity to [Y473E]-PPARγ LBD [2]: reasonably high affinity

Cc1oc(-c2ccccc2)nc1CCC(=O)c1ccc(CC2SC(=O)NC2=O)cc1 (stereo not drawn) [darglitazone]
Ki [3]: ≤ 1 nM
